Tests used:
MCF7 = assay: Antiproliferative activity against human MCF7 cells after 72 hrs by MTT assay; assay type: functional, cell-based; details: MCF7, 72 h
Summary of the method: (§1)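 Cells seeded on day 0 at 1–3 × 10⁴ cells/ml, density set by each line's doubling time. Compounds added in five 10-fold dilutions (10⁻⁸–10⁻⁴ M), freshly prepared on test day, with DMSO solvent control matched to working concentrations. Incubated 72 h, then MTT read-out of dehydrogenase activity in viable cells gives percentage of growth. Four parallel samples per point, three independent experiments.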

DNA [1] = assay: Binding affinity to calf thymus DNA in sodium cacodylate buffer assessed as melting temperature at compound/DNA ratio 0.3 at pH 7; assay type: nucleic-acid assay; details: Bos taurus
Summary of the method: (§2)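 ct-DNA dissolved in sodium cacodylate buffer (I = 0.05 mol dm⁻³, pH 7), sonicated, filtered, with concentration taken spectroscopically as phosphate. Absorbance at 260 nm followed against temperature, heating 1 °C/min. Ligand absorbance subtracted and scale normalized. Tm taken as transition midpoint from first-derivative maximum or tangent method. ΔTm = Tm(complex) − Tm(free DNA). Error ±0.5 °C.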

HeLa = assay: Antiproliferative activity against human HeLa cells after 72 hrs by MTT assay; assay type: functional, cell-based; summary of the method: as §1
MIA PaCa-2 = assay: Antiproliferative activity against human MIAPaCa2 cells after 72 hrs by MTT assay; assay type: functional, cell-based; details: MIA PaCa-2, 72 h; summary of the method: as §1
NCI-H460 = assay: Antiproliferative activity against human H460 cells after 72 hrs by MTT assay; assay type: functional, cell-based; details: NCI-H460, 72 h; summary of the method: as §1
DNA [2] = assay: Binding affinity to calf thymus DNA in sodium cacodylate buffer assessed as melting temperature at compound/DNA ratio 0.2 at pH 7; assay type: nucleic-acid assay; details: Bos taurus; summary of the method: as §2
[3] = Antiproliferative activity against human WI38 cells after 72 hrs by MTT assay; assay type: cell-based; details: WI-38, 72 h; summary of the method: as §1
DNA [4] = assay: Binding affinity to calf thymus DNA in sodium cacodylate buffer assessed as melting temperature at compound/DNA ratio 0.1 at pH 7; assay type: nucleic-acid assay; details: Bos taurus; summary of the method: as §2
DNA [5] = assay: Binding affinity to calf thymus DNA assessed as hypochromic effect by UV-vis spectra analysis; assay type: nucleic-acid assay; design: concentration or dose not given beside the values; details: Bos taurus
SW-620 = assay: Antiproliferative activity against human SW620 cells after 72 hrs by MTT assay; assay type: functional, cell-based; details: SW-620, 72 h; summary of the method: as §1
DNA [6] = assay: Binding affinity to calf thymus DNA assessed as relative fluorescence intensity by fluorescence emission spectra analysis relative to control; assay type: nucleic-acid assay; details: Bos taurus
Summary of the method: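 Fluorimetric titration: portions of ct-DNA (phosphate concentration determined spectroscopically; sonicated, filtered) added to compound in sodium cacodylate buffer pH 7.0, I = 0.05 mol dm-3; excitation 360–374 nm depending on compound to avoid inner filter effects, emission monitored at 400 nm; data corrected for dilution; fluorescence change expressed versus compound/ct-DNA ratio r.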

DNA [7] = assay: Binding affinity to calf thymus DNA in sodium cacodylate buffer at compound/DNA ratio < 0.1 pH 7 by fluorimetric titration; assay type: nucleic-acid assay; details: Bos taurus
Summary of the method: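 Compound solution in sodium cacodylate buffer (pH 7.0, I = 0.05 mol dm⁻³) titrated with portions of ct-DNA (6.31 × 10⁻³ mol dm⁻³), data corrected for dilution. Excitation at 360–374 nm, chosen per compound to avoid inner filter effects, with emission monitored at 400 nm. Ks and n obtained by non-linear least-squares Scatchard fitting of data at r < 0.1.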

DNA [8] = assay: Binding affinity to calf thymus DNA in sodium cacodylate buffer at compound/DNA ratio 0.5 pH 7 by fluorimetric titration; assay type: nucleic-acid assay; details: Bos taurus

With `COC(=O)/C(=C/c1ccc(-c2nc3cc(C(=N)NC(C)C)ccc3[nH]2)s1)c1ccccc1` the IC50 (MCF7) was 1 µM, the ΔTm (DNA [1]) was 2.7 °C and the IC50 (HeLa) was 30 µM. The IC50 (MIA PaCa-2) was 13 µM, the IC50 (NCI-H460) was 37 µM and the ΔTm (DNA [2]) was 2.3 °C. The IC50 [3] was over 100 µM, the ΔTm (DNA [4]) was 1.7 °C and the Activity (DNA [5]) was 18%. For the same compound, the IC50 (SW-620) was 62 µM and the Flu intensity (DNA [6]) was 232 a.u.

Work on `CCOC(=O)c1cc2oc(-c3nc4cc(C(=N)NC(C)C)ccc4[nH]3)cc2c2cc(C#N)ccc12` yielded an IC50 (MCF7) of 6 µM, a ΔTm (DNA [1]) of 1.6 °C and an IC50 (HeLa) of 72 µM. For the same compound, the IC50 (MIA PaCa-2) was 61 µM, the IC50 (NCI-H460) was over 100 µM and the log Ks (DNA [7]) was 5. It also gave a ΔTm (DNA [2]) of 1.4 °C, an IC50 [3] of over 100 µM and a ΔTm (DNA [4]) of 1 °C. It also gave an Activity (DNA [5]) of 10%, an IC50 (SW-620) of 85 µM and a Flu intensity (DNA [6]) of 282 a.u.

Work on `COC(=O)c1cc2oc(-c3nc4cc(C(=N)NC(C)C)ccc4[nH]3)cc2c2ccccc12` yielded an IC50 (MCF7) of 1 µM, a ΔTm (DNA [1]) of 3.8 °C and an IC50 (HeLa) of 18 µM. The IC50 (MIA PaCa-2) was 21 µM, the IC50 (NCI-H460) was 18 µM and the log Ks (DNA [7]) was 4.2. It also gave a ΔTm (DNA [2]) of 2.6 °C, an IC50 [3] of over 100 µM and a ΔTm (DNA [4]) of 1.8 °C. It also gave an Activity (DNA [5]) of 51%, an IC50 (SW-620) of 35 µM and a Flu intensity (DNA [6]) of 790 a.u.

With `COC(=O)c1cc2sc(-c3nc4cc(C(=N)NC(C)C)ccc4[nH]3)cc2c2ccccc12` the IC50 (MCF7) was 2 µM, the ΔTm (DNA [1]) was 5.8 °C and the IC50 (HeLa) was 15 µM. The IC50 (MIA PaCa-2) was 16 µM, the IC50 (NCI-H460) was 24 µM and the log Ks (DNA [7]) was 4.7. For the same compound, the ΔTm (DNA [2]) was 4.9 °C, the IC50 [3] was 71 µM and the ΔTm (DNA [4]) was 3.9 °C. It also gave an Activity (DNA [5]) of 15%, an IC50 (SW-620) of 29 µM and a Flu intensity (DNA [6]) of 916 a.u.

For `COC(=O)/C(=C/c1ccc(-c2nc3cc(C(=N)NC(C)C)ccc3[nH]2)o1)c1ccccc1`, the IC50 (MCF7) was 9 µM, the ΔTm (DNA [1]) was 0 °C and the IC50 (HeLa) was 17 µM. The IC50 (MIA PaCa-2) was 19 µM, the IC50 (NCI-H460) was 13 µM and the ΔTm (DNA [2]) was 0 °C. For the same compound, the IC50 [3] was 13 µM, the ΔTm (DNA [4]) was 0 °C and the Activity (DNA [5]) was 8%. For the same compound, the IC50 (SW-620) was 14 µM and the Flu intensity (DNA [6]) was 147 a.u.

Compound `CCOC(=O)/C(=C/c1ccc(-c2nc3cc(C(=N)NC(C)C)ccc3[nH]2)o1)c1ccc(C#N)cc1` has an IC50 (MCF7) of 2 µM, a ΔTm (DNA [1]) of 1.3 °C and an IC50 (HeLa) of 28 µM. For the same compound, the log Ks (DNA [8]) was 5.6, the IC50 (MIA PaCa-2) was 21 µM and the IC50 (NCI-H460) was 31 µM. The ΔTm (DNA [2]) was 0.8 °C, the IC50 [3] was 36 µM and the ΔTm (DNA [4]) was 0.6 °C. The Activity (DNA [5]) was 10%, the IC50 (SW-620) was 62 µM and the Flu intensity (DNA [6]) was 161 a.u.

From ChEMBL document CHEMBL1154473, “Synthesis, antitumor evaluation and DNA binding studies of novel amidino-benzimidazolyl substituted derivatives of furyl-phenyl- and thienyl-phenyl-acrylates, naphthofurans and naphthothiophenes” (Eur J Med Chem, 2008)
